# ABCG2 block – ABCG2 efflux pump inhibitors, primary screen, multiplex with ABCB1, IgMXP3 cells, flow cytometry | Broad substrate specificity ATP-binding cassette transporter ABCG2 (Homo sapiens), Q9UNQ0 | JC-1 efflux | inhibition, % at 6.6 µM | actives 0.1% (n = 190,000) | AID 1325, 2008;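 active means inhibition above 80%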;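 further: 0% = DMSO and 100% = nicardipine control wells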
#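 System: two drug-resistant human cell lines, ABCG2 and ABCB1; controls: nicardipine high and DMSO low controls; times: 10 min exposure at 25 °C with rotation, no wash; detection: flow cytometry of retained JC-1 fluorescence; read-out basis: percent efflux inhibition, scaled nicardipine 100% to DMSO 0%; doses: one concentration, 6.6 µM final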
# ABCB1 inh – ABCB1 efflux pump inhibitors, primary screen, cell-based, multiplex, flow cytometry, ABCG2 counter-screen. ATP-dependent translocase ABCB1 (Homo sapiens), P08183. CCRF-Adr cells, JC-1 efflux. inhibition, % at 6.6 µM. actives 0.067% (n = 190,000). AID 1326, 2008; in the data active means inhibition above about 40%;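 further: 0% = vehicle and 100% = reference inhibitor; higher value means more JC-1 retained so stronger ABCB1 efflux block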
# TNAP inh hiacc – human TNAP enzyme inhibitors, primary screen, biochemical, luminescent, high phosphate acceptor level, uHTS; Alkaline phosphatase, tissue-nonspecific isozyme (Homo sapiens), P05186; purified TNAP, CDP-star luminescence, 1 M DEA; inhibition, % at 20 µM; actives 0.03% (n = 200,000);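 active means over 50% inhibition of tissue-nonspecific alkaline phosphatase at 20 µM in the single-dose screen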;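 further: plate controls were DMSO wells for no effect and EDTA-quenched wells as full inhibition for full effect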
# TNAP act hiacc – TNAP activators at high phosphate acceptor level, primary screen, biochemical, luminescence, uHTS; purified TNAP, CDP-star luminescence, 1 M DEA, 30 min; hits give high values; 0 = EDTA background, 1 = DMSO-only activity; activation factor at 20 µM; 200,000 tested, under 10 active; AID 1136, 2008;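 active means activation factor at least 2 at 20 µM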
#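 system = human TNAP | amount = enzyme diluted 1/800 final | reagent = 100 µM CDP-star substrate | signal = luminescent substrate turnover signal | dosing = one dose, 20 µM | benchmarks = EDTA negative control, DMSO positive control | measure = activation factor | timing = 30 min reaction, room temperature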
# TNAP inh noacc – human TNAP enzyme inhibitors, primary screen, biochemical, luminescent, no phosphate acceptor, uHTS; actives 0.26% (n = 200,000); AID 1012, 2008; purified TNAP, CDP-star luminescence, 30 min; inhibition, % at 20 µM; Alkaline phosphatase, tissue-nonspecific isozyme (Homo sapiens), P05186;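 active means tissue-nonspecific alkaline phosphatase inhibition above about 50% at 20 µM in the single-dose screen, limit read from the data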;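 further: 0% = DMSO negative control and 100% = EDTA positive control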
# ABCB1 confirm – ABCB1 efflux pump inhibitors, confirmation, cell-based, single point, ABCG2 counter-screen | shares compounds with ABCG2 block | CCRF-Adr cells, JC-1 efflux, flow cytometry | inhibition, % at 6.6 µM | actives 7% (n = 270);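 active means inhibition of pump activity above 50%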;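 further: 0% = DMSO and 100% = nicardipine full pump inhibition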
# ABCG2 single pt – ABCG2 efflux pump inhibitors, confirmation, single point, IgMXP3 cells, ABCB1 counter-screen paired; shares compounds with ABCG2 block; JC-1 efflux, flow cytometry; inhibition, % at 6.6 µM; actives 6% (n = 270); AID 1453, 2008;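 active means inhibition above 50%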;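 further: 0% = DMSO wells and 100% = nicardipine pump inhibitor wells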
# IgMXP3 autofluor – compound autofluorescence in ABCG2-expressing IgMXP3 cells, confirmation, artefact control for ABC transporter inhibitor project, cell-based, 488/530 nm, flow cytometry. shares compounds with ABCG2 block. compound autofluorescence 488/530 nm; hits give high values. fluorescence at 6.6 µM. actives 30% (n = 270);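 active means fluorescence in ABCG2-expressing cells above the plate's control-well mean plus 3 SD, cut at about 15 in these data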;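 further: median cell fluorescence with compound minus that of DMSO-treated control cells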
# CCRF-Adr fluor – compound autofluorescence in ABCB1-expressing CCRF-Adr cells, confirmation, artefact control for ABC transporter inhibitor project, cell-based, 488/530 nm, flow cytometry | shares compounds with ABCG2 block | compound autofluorescence 488/530 nm; hits give high values | fluorescence at 6.6 µM | actives 30% (n = 270) | AID 1483, 2009;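 active means fluorescence beyond the plate control mean plus 3 SD, with a fluorescence-to-maximum score over 2, cut at about 25 in these data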
# The depositor's hits bear a star; x = no result given. In the library only some 0.41% were active in any assay of this set; here they are far more common.
SMILES,ABCG2 block,ABCB1 inh,TNAP inh hiacc,TNAP act hiacc,TNAP inh noacc,others
COc1cc(/C=C/[N+](=O)[O-])ccc1O,5,1,38,0.6,53*,
COc1ccc(Cn2c(O)c(/C=N/NC(=O)c3ccccc3)c(=O)[nH]c2=O)cc1,-10,-1,0,1,71*,
CCOC(=O)C1(CCCc2ccccc2)CCN(C2CCC2)CC1,13,3,0,1,4,
NC1=NC(=O)C(c2ccccc2)O1 (stereo not given),1,x,0,1,30,
Cn1cc(C(=O)N2CCOCC2)c2ccccc21,3,0,-6,1.1,-14,
Cc1c(N=Nc2c(O)[nH]c(=S)[nH]c2=O)c(=O)n(-c2ccccc2)n1C,-7,-1,14,0.9,2,
CCN(CC)c1ccc(/C=C/[N+](=O)[O-])cc1,0,0,33,0.7,40,
CCOC(=O)C1=C(NC(=S)NC(=O)c2ccccc2)c2ccccc2CC12CCCC2,-1,0,0,1,-7,
COc1ccc(Cn2c(O)c(/C=N/NC(=O)c3ccccc3O)c(=O)[nH]c2=O)cc1,-12,-5,-4,1,-52,
CCOc1ccc2nc(N=Nc3c(O)[nH]c(=S)[nH]c3=O)sc2c1,-3,-1,53*,0.5,36,
O=c1[nH]c2ccccc2n1CCCN1CCC(n2c(=O)[nH]c3cc(Cl)ccc32)CC1,0,0,10,0.9,70*,
Oc1ccc(/C=N/NP(=S)(c2ccccc2)c2ccccc2)cc1O,-1,0,18,0.8,77*,
O=C(O)[C@H]1NC[C@H]2C[C@H]21,2,0,-3,1,-10,
COc1cccc(-n2c(/C=C/c3ccc(O)c(O)c3)nc3ccccc3c2=O)c1,1,0,31,0.7,84*,
Oc1cc2c(cc1O)[C@H]1c3ccccc3CN[C@@H]1CC2,0,x,7,0.9,92*,
CC(C)=CCC12CN3CCN(CC(C3)C1=O)C2,107*,4,-2,1,-8,ABCB1 confirm=-3;ABCG2 single pt=7;IgMXP3 autofluor=2.8;CCRF-Adr fluor=19
